The term Cmax denotes the maximum level reached in the sampled fluid or tissue. As usually defined, the clearance is the volume of plasma or blood freed of the substance per unit of time. A high value points to a high capacity for elimination. Usually Tmax stands for the time from dosing to the highest level.

The source of these data is ChEMBL document CHEMBL1143829, “Lack of effect of DX-619, a novel des-fluoro(6)-quinolone, on glomerular filtration rate measured by serum clearance of cold iohexol” (Antimicrob Agents Chemother, 2007).

Data set [1] deals with Homo sapiens. As to the kind of experiment: Effect on renal function in human assessed as creatinine clearance in 24 hrs urine sample at 800 mg, iv after 4 days relative to baseline. In kind it is functional. The gist of the method: (§1)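 Urine was collected over 24 h at baseline (−24 to 0 h), on day 4 (72–96 h) and on day 11 (240–264 h). CLCR = urinary creatinine amount / (SCr × 24 h) × (1.73/BSA), using SCr measured at the start of each collection.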

Data set [2] relates to Homo sapiens. As to the kind of experiment: Effect on renal function in human assessed as blood urea nitrogen concentration at 800 mg, iv after 11 days relative to baseline. Type of data set: functional.
Data set [3] can be described thus: Cmax at steady state in human after 4 days. In kind it is ADME, organism-based. To be noted: in vivo. The gist of the method: (§2)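 Plasma was sampled predose, at end of infusion, and 1, 3 and 9 h post-infusion on days 1 and 4, plus 24 h post-infusion on day 5. Drug was assayed by validated LC-MS/MS (0.02–10 µg/ml). Noncompartmental analysis; Cmax taken by observation without interpolation, with Tmax; day-4 values treated as steady state.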

Data set [4] has as its system Homo sapiens. As to the kind of experiment: Effect on renal function in human assessed as serum creatinine concentration at 800 mg, iv after 11 days relative to baseline. In kind it is functional.
The nature of data set [5]: Cmax […] in human after 1 day. In kind it is ADME, organism-based. To be noted: in vivo. The gist of the method: as §2
Data set [6] has as its system Homo sapiens. The experiment in a line: Effect on glomerular filtration rate in human assessed as iohexol clearance rate in plasma per 1.73 m2 at 800 mg, iv after 4 days relative to baseline. Type of data set: functional. The gist of the method:
(§3)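 GFR was measured as plasma clearance of iohexol. A single 20 ml bolus (300 mg/ml) was given on days 1, 4 and 11, timed to match 1 h after the end of the day-4 infusion. Blood was drawn at 120, 150, 180, 210, 240, 270 and 300 min and assayed by HPLC-UV. CL0 = dose × b/c1, with b and c1 from linear regression. Change from baseline used a noninferiority mixed-effects comparison with 95% CI.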

A short description of data set [7]: Renal clearance in human urine after 4 days. In kind it is ADME, organism-based. Conditions: read-out: CL_renal (converted). The gist of the method:
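Steady-state AUC (AUCss,24) covered 25 h from the start of the day-4 infusion to 24 h after it (linear up/log down rule). CL = dose/AUCss,24. Urine from 0–24 h on day 4 was assayed by LC-MS/MS, and renal clearance = Xu(0–24)/AUCss,24.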

The subject of data set [8] is Homo sapiens. The experiment in a line: Effect on renal function in human assessed as serum creatinine concentration at 800 mg, iv after 4 days relative to baseline. In kind it is functional.
Data set [9] relates to Homo sapiens. The experiment in a line: Effect on glomerular filtration rate in human assessed as iohexol clearance rate in plasma per 1.73 m2 at 800 mg, iv after 11 days relative to baseline. Type of data set: functional. The gist of the method: as §3
A short description of data set [10]: Clearance in human plasma after 4 days.
In data set [11] the test system is Homo sapiens. The experiment in a line: Effect on renal function in human assessed as creatinine clearance in 24 hrs urine sample at 800 mg, iv after 11 days relative to baseline. In kind it is functional. The gist of the method:
as §1

Data set [12] has as its system Homo sapiens. The experiment in a line: Effect on glomerular filtration rate in human assessed as creatinine clearance rate in plasma per 1.73 m2 at 800 mg, iv after 4 days relative to baseline. In kind it is functional.
The nature of data set [13]: Tmax in human plasma. In kind it is ADME, organism-based. The gist of the method:
as §2

Data set [14] is described as follows: Protein binding in human plasma. To be noted: read-out: PPB (converted). Type of data set: ADME, organism-based. The gist of the method:
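Plasma ultrafiltrate and matching plasma were sampled on days 1 and 4, predose and 1 and 4 h after infusion start, and assayed by LC-MS/MS (ultrafiltrate range 0.01–5.0 µg/ml). Binding at each time point was calculated from free ultrafiltrate versus total plasma concentration.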

The test system of data set [15] is Homo sapiens. As to the kind of experiment: Effect on glomerular filtration rate in human assessed as creatinine clearance rate in plasma per 1.73 m2 at 800 mg, iv after 11 days relative to baseline. Type of data set: functional.
Data set [16] deals with Homo sapiens. The experiment in a line: Effect on renal function in human assessed as blood urea nitrogen concentration at 800 mg, iv after 4 days relative to baseline. Type of data set: functional.

For `COc1c(N2CC[C@@H](C3(N)CC3)C2)ccc2c(=O)c(C(=O)O)cn([C@@H]3C[C@@H]3F)c12`, the Activity was -32.8 in data set [1]; -2.06 in data set [2]; 0.09 in data set [4]; 1.12 mL/min in data set [6]; 0.3 in data set [8]; -2.44 mL/min in data set [9]. For the same compound, the Activity is -3.4 in [11], 95.52 mL/min in [12], 94.3 mL/min in data set [15] and 0.69 in data set [16]. Moreover, the Cmax amounted to 8850 ng/mL in data set [3] and 8210 ng/mL in [5]. Also, in [7], the CL renal at 96 h was 43.3 mL/min. In addition, the clearance in [10] was determined as 166 mL/min. Besides, the Tmax in data set [13] turned out to be 1.25 h. For the same compound, the fraction unbound in data set [14] is 0.35.
